Entries after “also recorded” stand apart in the source; their conditions may differ.
How the values were obtained:
Type in all cases: in vivo, human
[1] = Safety and DLT evaluation
[2] = test system: HR+/HER2− advanced breast cancer; experiment: Efficacy by RECIST 1.1, additional 21 patients
In short: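 Additional cohort of 21 postmenopausal women aged ≤65 years. All had ER- and/or PR-positive (>1%) disease, ECOG 0–1 and progression after letrozole/anastrozole, with no prior HDAC inhibitor. […] Response was assessed by RECIST 1.1, with CR/PR confirmed at least 4 weeks after the initial response.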

[3] = Plasma pharmacokinetics of entinostat
[4] = DLT observation stage, 5 mg group
[5] = Stage I, 3 mg/week monotherapy, n=4
[6] = Stage I, 5 mg/week monotherapy, n=12
[7] = Stage I, 7 mg/week monotherapy, n=3
[8] = most common grade 3/4 AEs, 19 dose-escalation patients, stage not stated
[9] = female, human, plasma, po, 3 mg
[10] = female, human, plasma, po, 3 mg/week
[11] = female, human, plasma, po, 5 mg
[12] = female, human, plasma, po, 5 mg/week
[13] = female, human, plasma, po, 7 mg
[14] = female, human, plasma, po, 7 mg/week

## Nc1ccccc1NC(=O)c1ccc(CNC(=O)OCc2cccnc2)cc1 [Entinostat]
[1]; 3, 5, 7 mg/week
  Tolerability: well tolerated at all doses
[1]; [4]
  Grade 3/4 AEs: 16.7%
  Suspicious DLT (G3 ventricular tachycardia): one
[1]; DLT observation stage, 7 mg group
  Grade 3/4 AEs: 33.3%
[1]; Stage I, 3 mg/week group
  CTCAE grade 3 AE: no CTCAE grade 3 AE occurred
[1]; [5]
  AKP elevation, entinostat-related AE of all grades: 0 No. (%)
  ALT elevation, entinostat-related AE of all grades: 0 No. (%)
  AST elevation, entinostat-related AE of all grades: 0 No. (%)
  Abdominal pain, entinostat-related AE of all grades: 0 No. (%)
  Anemia, entinostat-related AE of all grades: 2 (50) No. (%)
  Back pain, entinostat-related AE of all grades: 0 No. (%)
  Chest pain, entinostat-related AE of all grades: 0 No. (%)
  Creatine increase, entinostat-related AE of all grades: 0 No. (%)
  Creatinine phosphokinase increase, entinostat-related AE of all grades: 0 No. (%)
  Debilitation, entinostat-related AE of all grades: 0 No. (%)
  Diarrhea, entinostat-related AE of all grades: 0 No. (%)
  Fatigue, entinostat-related AE of all grades: 0 No. (%)
  Flatulence, entinostat-related AE of all grades: 0 No. (%)
  Headache, entinostat-related AE of all grades: 0 No. (%)
  Hypoalbuminemia, entinostat-related AE of all grades: 0 No. (%)
  Hypocalcemia, entinostat-related AE of all grades: 0 No. (%)
  Hypokalemia, entinostat-related AE of all grades: 0 No. (%)
  Hypoproteinemia, entinostat-related AE of all grades: 0 No. (%)
  LDH increase, entinostat-related AE of all grades: 0 No. (%)
  Leukopenia, entinostat-related AE of all grades: 3 (75) No. (%)
  Limb pain, entinostat-related AE of all grades: 0 No. (%)
  Nausea, entinostat-related AE of all grades: 0 No. (%)
  Neutropenia, entinostat-related AE of all grades: 3 (75) No. (%)
  Palpitation, entinostat-related AE of all grades: 0 No. (%)
  Serum Ca^2+ decrease, entinostat-related AE of all grades: 0 No. (%)
  Serum Na+ decrease, entinostat-related AE of all grades: 0 No. (%)
  Serum albumin decrease, entinostat-related AE of all grades: 0 No. (%)
  Serum phosphate decrease, entinostat-related AE of all grades: 0 No. (%)
  Serum urea increase, entinostat-related AE of all grades: 0 No. (%)
  Thrombocytopenia, entinostat-related AE of all grades: 0 No. (%)
  Γ-GT elevation, entinostat-related AE of all grades: 0 No. (%)
  α-HBDH elevation, entinostat-related AE of all grades: 0 No. (%)
[1]; Stage I, 5 mg/week group
  Cases of CTCAE grade 3 AE: four
[1]; [6]
  AKP elevation, entinostat-related AE of all grades: 2 (16.7) No. (%)
  ALT elevation, entinostat-related AE of all grades: 2 (16.7) No. (%)
  AST elevation, entinostat-related AE of all grades: 2 (16.7) No. (%)
  Abdominal pain, entinostat-related AE of all grades: 2 (16.7) No. (%)
  Anemia, entinostat-related AE of all grades: 0 No. (%)
  Back pain, entinostat-related AE of all grades: 3 (25) No. (%)
  Chest pain, entinostat-related AE of all grades: 2 (16.7) No. (%)
  Creatine increase, entinostat-related AE of all grades: 0 No. (%)
  Creatinine phosphokinase increase, entinostat-related AE of all grades: 0 No. (%)
  Debilitation, entinostat-related AE of all grades: 2 (16.7) No. (%)
  Diarrhea, entinostat-related AE of all grades: 0 No. (%)
  Fatigue, entinostat-related AE of all grades: 2 (16.7) No. (%)
  Flatulence, entinostat-related AE of all grades: 2 (16.7) No. (%)
  Headache, entinostat-related AE of all grades: 3 (25) No. (%)
  Hypoalbuminemia, entinostat-related AE of all grades: 0 No. (%)
  Hypocalcemia, entinostat-related AE of all grades: 0 No. (%)
  Hypokalemia, entinostat-related AE of all grades: 0 No. (%)
  Hypoproteinemia, entinostat-related AE of all grades: 0 No. (%)
  LDH increase, entinostat-related AE of all grades: 0 No. (%)
  Leukopenia, entinostat-related AE of all grades: 7 (58.3) No. (%)
  Limb pain, entinostat-related AE of all grades: 0 No. (%)
  Neutropenia, entinostat-related AE of all grades: 4(33.3) No. (%)
  Palpitation, entinostat-related AE of all grades: 2 (16.7) No. (%)
  Serum Ca^2+ decrease, entinostat-related AE of all grades: 0 No. (%)
  Serum Na+ decrease, entinostat-related AE of all grades: 0 No. (%)
  Serum albumin decrease, entinostat-related AE of all grades: 0 No. (%)
  Serum phosphate decrease, entinostat-related AE of all grades: 0 No. (%)
  Serum urea increase, entinostat-related AE of all grades: 0 No. (%)
  Thrombocytopenia, entinostat-related AE of all grades: 2 (16.7) No. (%)
  Γ-GT elevation, entinostat-related AE of all grades: 2 (16.7) No. (%)
  α-HBDH elevation, entinostat-related AE of all grades: 2 (16.7) No. (%)
[1]; [7]
  AKP elevation, entinostat-related AE of all grades: 0 No. (%)
  ALT elevation, entinostat-related AE of all grades: 0 No. (%)
  AST elevation, entinostat-related AE of all grades: 0 No. (%)
  Abdominal pain, entinostat-related AE of all grades: 0 No. (%)
  Anemia, entinostat-related AE of all grades: 0 No. (%)
  Back pain, entinostat-related AE of all grades: 0 No. (%)
  Chest pain, entinostat-related AE of all grades: 0 No. (%)
  Creatine increase, entinostat-related AE of all grades: 0 No. (%)
  Creatinine phosphokinase increase, entinostat-related AE of all grades: 0 No. (%)
  Debilitation, entinostat-related AE of all grades: 0 No. (%)
  Diarrhea, entinostat-related AE of all grades: 0 No. (%)
  Fatigue, entinostat-related AE of all grades: 0 No. (%)
  Flatulence, entinostat-related AE of all grades: 0 No. (%)
  Headache, entinostat-related AE of all grades: 0 No. (%)
  Hypoalbuminemia, entinostat-related AE of all grades: 0 No. (%)
  Hypocalcemia, entinostat-related AE of all grades: 0 No. (%)
  Hypokalemia, entinostat-related AE of all grades: 0 No. (%)
  Hypoproteinemia, entinostat-related AE of all grades: 0 No. (%)
  LDH increase, entinostat-related AE of all grades: 0 No. (%)
  Leukopenia, entinostat-related AE of all grades: 0 No. (%)
  Limb pain, entinostat-related AE of all grades: 0 No. (%)
  Nausea, entinostat-related AE of all grades: 0 No. (%)
  Neutropenia, entinostat-related AE of all grades: 2 (66.7) No. (%)
  Palpitation, entinostat-related AE of all grades: 0 No. (%)
  Serum Ca^2+ decrease, entinostat-related AE of all grades: 0 No. (%)
  Serum Na+ decrease, entinostat-related AE of all grades: 0 No. (%)
  Serum albumin decrease, entinostat-related AE of all grades: 0 No. (%)
  Serum phosphate decrease, entinostat-related AE of all grades: 0 No. (%)
  Serum urea increase, entinostat-related AE of all grades: 0 No. (%)
  Thrombocytopenia, entinostat-related AE of all grades: 0 No. (%)
  Γ-GT elevation, entinostat-related AE of all grades: 0 No. (%)
  α-HBDH elevation, entinostat-related AE of all grades: 0 No. (%)
[1]; Stage I, all 19 patients
  Patients with entinostat-related AEs: 100%
[1]; all dose groups (3, 5, 7 mg/week)
  Dose-limiting toxicity (DLT) in Stage I: no patients experienced a DLT; also recorded: no DLT events occurred
[1]; [8]
  Grade 3/4 neutropenia: 31.6%
  Grade 3/4 thrombocytopenia: 15.8%
[1]; throughout the trial, up to 7 mg/week
  Median tolerance limit (MLT): not achieved
[2]; 21 patients, entinostat 5 mg + exemestane 25 mg, 95% CI: 1.17–30.38
  ORR (CR+PR): 9.52%
[2]; 21 patients, entinostat 5 mg + exemestane 25 mg, 95% CI: 21.82–65.98
  Clinical benefit rate (CBR, CR+PR+SD over 24 weeks): 42.86%
[2]; additional 21 patients, entinostat 5 mg/week + exemestane 25 mg/day
  Median progression-free survival: 9.41 months
[3]; 3–7 mg
  Dose dependence of exposure (Cmax, AUC): increased dose proportionally; also recorded: linear relationship between AUC0-168 and entinostat dose
[3]; Day 22, 5 mg/week oral, N=12, median (Min., Max.)
  Tmax: 0.50 (0.25, 8.00) h
[3]; female, human, plasma, oral
  Tmax: ~0.5 h
  half-life: 38.3 to 65.3 h
[3]; [9]
  AUC(0-inf): 572 ± 122 ng·h/mL
  Cmax: 49.2 ± 8.38 ng/mL
  half-life: 38.3 h
[3]; [10]
  AUC(0-inf): 609 ± 44.3 ng·h/mL
  Cmax: 55.7 ± 38.2 ng/mL
  Tmax: 0.47 h
  half-life: 65.3 h
[3]; [11]
  AUC(0-inf): 1070 ± 364 ng·h/mL
  Cmax: 101 ± 62.1 ng/mL
  half-life: 51.7 h
[3]; [12]
  AUC(0-inf): 1310 ± 349 ng·h/mL
  Cmax: 107 ± 63.2 ng/mL
  half-life: 61.9 h
[3]; [13]
  AUC(0-inf): 1380 ± 206 ng·h/mL
  Cmax: 154 ± 39.2 ng/mL
  Tmax: 0.55 h
  half-life: 48.1 h
[3]; [14]
  AUC(0-inf): 1650 ± 452 ng·h/mL
  Cmax: 122 ± 76.1 ng/mL
  half-life: 56.2 h

— paper PMC8484140 (Targeted Oncology, 2021)
